In ChEMBL document CHEMBL3124880, “4-(3-Chloro-5-(trifluoromethyl)pyridin-2-yl)-N-(4-methoxypyridin-2-yl)piperazine-1-carbothioamide (ML267), a potent inhibitor of bacterial phosphopantetheinyl transferase that attenuates secondary metabolism and thwarts bacterial growth” (J Med Chem, 2014):
Values after ≈ are worked out from the molar mass of the structure shown. Active and inactive are the calls of the source.

How the values were obtained:
[1] = test system: Candida albicans; experiment: Antifungal activity against fluconazole-resistant Candida albicans ATCC 96901 assessed as growth inhibition at 0.8 to 100 ug/mL after 48 hrs by resazurin dye-based assay; format: functional, organism-based
How it was run: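 Broth microdilution. Inoculum from overnight liquid cultures or 2-day colonies, ~1 × 10^3 cfu per well. Compound in DMSO added to cation-adjusted Mueller Hinton II broth (bacteria) or RPMI 1640 (fungi). Incubated at 30–37 °C for 16–20 h, or 48 h for fungi.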

[2] = test system: Candida albicans; experiment: Antifungal activity against fluconazole-sensitive Candida albicans ATCC 90028 assessed as growth inhibition at 0.8 to 100 ug/mL after 48 hrs by resazurin dye-based assay; format: functional, organism-based
How it was run: (§1)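 Broth microdilution. Test article from 1 μL DMSO in 50 μL cation-adjusted Mueller Hinton II (bacteria) or RPMI 1640 (fungi), plus ~1×10^3 cfu inoculum in the same medium. Incubated 16–20 h at 30–37 °C (48 h for fungi). MIC scored visually as the first well without growth; resazurin added for imaging.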

[3] = test system: Staphylococcus aureus; experiment: Antibacterial activity against methicillin-sensitive Staphylococcus aureus ATCC 6538 assessed as growth inhibition at 0.8 to 100 ug/mL after 16 to 20 hrs by resazurin dye-based assay; format: functional, organism-based; how it was run: as §1
[4] = test system: Bacillus subtilis; experiment: Antibacterial activity against Bacillus subtilis 168 assessed as growth inhibition after 16 to 20 hrs by resazurin dye-based assay; format: functional; settings: subsp. subtilis str. 168; how it was run: as §1
[5] = test system: Bacillus subtilis; experiment: Antibacterial activity against Bacillus subtilis HM489 assessed as growth inhibition at 1.7 ug/mL after 16 to 20 hrs by resazurin dye-based assay; format: functional, organism-based; how it was run: as §1
[6] = target: T1, L-aminoadipate-semialdehyde dehydrogenase-phosphopantetheinyl transferase (Homo sapiens) (UniProt Q9NRN7); experiment: Inhibition of human PPTase up to 125 uM by gel-based fluorescence assay
T1 sequence (whole entry): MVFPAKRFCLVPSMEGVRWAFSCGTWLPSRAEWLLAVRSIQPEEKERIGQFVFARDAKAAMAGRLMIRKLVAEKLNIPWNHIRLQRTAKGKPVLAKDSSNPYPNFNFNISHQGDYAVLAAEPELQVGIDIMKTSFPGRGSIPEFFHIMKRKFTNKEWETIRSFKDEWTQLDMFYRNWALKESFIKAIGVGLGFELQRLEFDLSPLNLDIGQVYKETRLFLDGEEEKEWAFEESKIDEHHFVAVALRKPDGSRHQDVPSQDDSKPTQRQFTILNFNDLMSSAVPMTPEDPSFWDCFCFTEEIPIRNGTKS

[7] = test system: Bacillus subtilis; experiment: Antibacterial activity against Bacillus subtilis HM489 assessed as cellular ATP content after 5 hrs by BacTiter-Glo assay; format: functional, organism-based; settings: HM489, 5 h
[8] = Inhibition of Bacillus subtilis AcpS-PPTase using rhodamine-CoA/BHQ-2-YbbR as substrate preincubated for 15 mins followed by substrate addition by HTS assay
How it was run: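 AcpS-PPTase at 100 nM final in 50 mM HEPES-Na pH 7.6, 10 mM MgCl2, 0.01% Nonidet P-40, 0.01% BSA; compound preincubated 15 min at room temperature, then rhodamine-CoA (5 μM final) and BHQ-2-YbbR (12.5 μM final) added. Fluorescence read (525 ex/598 em) at start and after 60 min; difference gives rate.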

[9] = test system: Bacillus subtilis; experiment: Antibacterial activity against Bacillus subtilis 168 assessed as disruption of cell membrane integrity at 10 times MIC after 15 mins by Syto9/propidium iodide staining-based BacLight LIVE/DEAD microscopic analysis; format: functional, organism-based; settings: subsp. subtilis str. 168
[10] = test system: Staphylococcus aureus; experiment: Antibacterial activity against Staphylococcus aureus BK2395 isolated from kidney of 30 mg/kg, ip compound-treated Swiss Webster mouse septicemia model assessed as growth inhibition; format: functional, organism-based; parameters: dose 30 mg/kg
How it was run: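 Bacteria harvested from the kidneys of septic mice treated with vehicle or compound, five isolates taken per crude sample. MICs measured in parallel with the parental USA500 strain.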

[11] = Protein binding in plasma (unknown origin) by equilibrium dialysis; format: ADME, cell-free
[12] = test system: Staphylococcus aureus; experiment: Antibacterial activity against Staphylococcus aureus BK2395 assessed as growth inhibition in presence of calf serum; format: functional
[13] = Mean residence time required for 63.2% elimination of drug in CD-1 mouse at 3 mg/kg, iv; format: ADME, organism-based; parameters: dose 3 mg/kg, route intravenous; settings: in vivo
How it was run: (§2)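 Male CD1 mice, 6–8 weeks old, given 3 mg/kg iv as a solution in 5% DMSO/10% Solutol in water. Plasma sampled at eight time points over 24 h, in triplicate; MRT defined as time to eliminate 63.2% of the iv dose.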

[14] = Volume of distribution in CD-1 mouse at 3 mg/kg, iv; format: ADME, organism-based; parameters: dose 3 mg/kg, route intravenous; settings: in vivo; how it was run: as §2
[15] = Cmax in CD-1 mouse at 30 mg/kg, ip; format: ADME, organism-based; parameters: dose 30 mg/kg, route intraperitoneal; settings: in vivo
How it was run: (§3)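 Male CD1 mice, 6–8 weeks old. Dosed iv at 3 mg/kg or ip at 30 mg/kg as a solution in 5% DMSO/10% Solutol in water. Plasma sampled in triplicate at eight time points over 24 h.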

[16] = Cmax in CD-1 mouse at 3 mg/kg, iv; format: ADME, organism-based; parameters: dose 3 mg/kg, route intravenous; settings: in vivo; how it was run: as §3
[17] = test system: Liver microsome; experiment: Drug metabolism in human liver microsomes assessed as GSH adduct formation at 50 uM after 60 mins by LC-MS/MS analysis in presence of NADPH; format: ADME; settings: 1 h
[18] = Metabolic stability in mouse liver microsomes measured over 1 hr in absence of NADPH; format: ADME, Microsome
How it was run: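 Mouse liver microsomes incubated with compound without NADPH over 1 h.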

[19] = target: CYP2D6 (Homo sapiens, UniProt P10635); experiment: Inhibition of CYP2D6 (unknown origin) using dextromethorphan as substrate at 3 uM relative to control; format: ADME; settings: probe dextromethorphan
How it was run: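 Compound at 3 μM co-incubated with CYP substrates: dextromethorphan for 2D6, 6β-hydroxytestosterone for 3A4. Percent inhibition reported; done at Pharmaron.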

[20] = test system: Bacillus subtilis; experiment: Antibacterial activity against Bacillus subtilis OKB105 assessed as effect on doubling time in log phase at 0.53 to 1.1 ug/mL after 28 hrs; format: functional, organism-based
How it was run: (§4)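 B. subtilis OKB105 cultured with compound at 0.53 or 1.1 µg/mL against a vehicle control. Culture density and surfactin titer sampled periodically over 28 h.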

[21] = test system: Bacillus subtilis; experiment: Antibacterial activity against Bacillus subtilis OKB105 assessed as inhibition of surfactin production after 28 hrs by LC-MS analysis; format: functional, organism-based; how it was run: as §4
[22] = test system: Bacillus subtilis; experiment: Antibacterial activity against Bacillus subtilis OKB105 assessed as inhibition of surfactin production at 1.1 ug/mL after 28 hrs by LC-MS analysis relative to vehicle-treated control; format: functional; settings: OKB105, 28 h
How it was run: (§5)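 B. subtilis OKB105 cultures grown with sublethal compound concentrations. Culture growth and surfactin titer measured periodically over 28 h; titer expressed relative to vehicle control.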

[23] = test system: Bacillus subtilis; experiment: Antibacterial activity against Bacillus subtilis OKB105 assessed as inhibition of surfactin production at 0.53 ug/mL after 28 hrs by LC-MS analysis relative to vehicle-treated control; format: functional; settings: OKB105, 28 h; how it was run: as §5
[24] = test system: Escherichia coli; experiment: Antibacterial activity against wild type Escherichia coli BW25113 assessed as growth inhibition at 1.8 to 250 ug/mL after 16 to 20 hrs by broth dilution method in presence of AcrAB-TolC inhibitor phenylarginine-beta-napthamide; format: functional
How it was run: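 E. coli BW25113 (wild type) and JW0451 (ΔacrB) tested by broth dilution in cation-adjusted Mueller Hinton II, ~1×10^3 cfu, 16–20 h. Growth shown with resazurin. Checkerboard combination with the efflux inhibitor PAβN in the wild type.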

Chain of CYP2D6 (P10635 whole entry): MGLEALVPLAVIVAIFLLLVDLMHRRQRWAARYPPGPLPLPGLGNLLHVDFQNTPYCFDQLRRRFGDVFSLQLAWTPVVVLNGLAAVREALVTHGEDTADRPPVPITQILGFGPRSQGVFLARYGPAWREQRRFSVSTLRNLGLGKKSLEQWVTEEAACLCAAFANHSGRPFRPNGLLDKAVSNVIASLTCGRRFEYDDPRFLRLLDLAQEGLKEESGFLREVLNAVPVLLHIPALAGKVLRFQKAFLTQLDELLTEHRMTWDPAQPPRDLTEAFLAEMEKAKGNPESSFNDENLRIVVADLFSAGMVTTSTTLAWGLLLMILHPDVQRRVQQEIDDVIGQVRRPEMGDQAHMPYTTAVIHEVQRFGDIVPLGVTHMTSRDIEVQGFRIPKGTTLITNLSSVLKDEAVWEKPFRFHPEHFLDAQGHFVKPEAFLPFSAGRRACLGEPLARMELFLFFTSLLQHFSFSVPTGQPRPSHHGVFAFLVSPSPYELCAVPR

## COc1ccnc(NC(=S)N2CCN(c3ncc(C(F)(F)F)cc3Cl)CC2)c1
[1]
  growth inhibition (GI): inactive
[2]
  growth inhibition (GI): inactive
[3]
  growth inhibition (GI): Active
[4]
  MIC: 2 µg/mL (≈ 4.63 µM)
[5]
  growth inhibition (GI): Active
[6]
  inhibition: inactive
[7]
  IC50: 9.3 µM
[8]
  IC50: 8.1 µM
[9]
  Activity: inactive
[10]
  growth inhibition (GI): Active
[11]
  PPB: 98.6%
[12]
  MIC: > 57 µM
[13]
  MRT: 3.4 h
[14]
  Vd: 1.5 L/kg
[15]
  Cmax: 17600 ng/mL
[16]
  Cmax: 4110 ng/mL
[17]
  Drug metabolism: Not Active
[18]
  Stability: Stable
[19]
  inhibition at 3 µM: 25%
[20]
  Activity: inactive
[21]
  inhibition: Dose-dependent effect
[22]
  inhibition at 1.1 µg/mL: 41%
[23]
  inhibition at 0.53 µg/mL: 33%
[24]
  growth inhibition (GI): Active
